Only some compounds are listed: those with a hit (about 3.9% of all), similar ones and a draw of the others.
CHO parental Ca: signal in parental CHO cells, OX1R antagonist counter-screen. parental CHO-K1, ATP-induced calcium, Fluo-8 fluorescence. inhibition, % at 5.6 µM. hit rate 0.63% among 330,000;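 active = inhibition above that plate's mean sample inhibition plus 3 SD, cut at about 26% in these data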;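 also: 0% = ATP-challenged DMSO wells and 100% = DMSO wells without ATP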
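Test system: parental CHO cells; detection: calcium-sensitive Fluo-8 fluorescence; evaluation: percent inhibition of calcium signal; also added: ATP as calcium-mobilizing challenge; repeats: one well per compound; control set: ATP-challenged DMSO wells low, unchallenged DMSO wells high; compound: single nominal dose of 5.6 µM per compound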
OX1R antag-1: antagonists of human orexin 1 receptor (OX1R); hit rate 1.8% among 330,000; inhibition, % at 6.6 µM; O43613; AID 485270; OX1R-expressing cells, FRET antagonist read-out; in the data active = inhibition mostly above about 38%, no sharp cut-off; inactive = mostly below about 40%;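 also: 0% = agonist challenge alone and 100% = reference antagonist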
Target sequence (O43613 whole entry, looked up): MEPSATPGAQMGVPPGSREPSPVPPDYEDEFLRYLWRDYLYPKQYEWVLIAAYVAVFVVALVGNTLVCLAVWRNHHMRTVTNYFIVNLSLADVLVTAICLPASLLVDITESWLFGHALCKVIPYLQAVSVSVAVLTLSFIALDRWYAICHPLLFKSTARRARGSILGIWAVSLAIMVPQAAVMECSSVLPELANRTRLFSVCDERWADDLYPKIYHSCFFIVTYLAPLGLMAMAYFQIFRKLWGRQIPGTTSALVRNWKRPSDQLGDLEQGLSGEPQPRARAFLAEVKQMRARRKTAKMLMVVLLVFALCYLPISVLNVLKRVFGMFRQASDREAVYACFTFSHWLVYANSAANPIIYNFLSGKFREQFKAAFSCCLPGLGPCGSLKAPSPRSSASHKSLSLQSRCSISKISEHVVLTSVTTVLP
TAAR1 ag: human TAAR1 agonism | AID 624467 | hit rate 0.99% among 360,000 | activation, % at 3 µM | CHO RD-HGA16 TAAR1, Fluo-8 calcium fluorescence; vehicle wells 0%, saturating PEA agonist 100% | Q96RJ0;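 active = activation above the mean activation of all test compounds in the run plus 3 SD, cut at about 38% in these data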
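Signal – calcium-sensitive Fluo-8 signal, excitation 470-495, emission 515-575 nm · System – RD-HGA16 (CHO) cells co-expressing Gα16 and hTAAR1 · Incubation – 17-24 h seeding, 75 min 37 °C dye, 30 min RT · Compound dosing – 3 µM single concentration · Repeats – no replicates (n 1)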
OX1R antag-2: blocks the human orexin 1 receptor; O43613; CHO/OX1R cells, Fluo-8 calcium fluorescence, orexin A; inhibition, % at 5 µM; hit rate 0.43% among 330,000;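 active = inhibition above its plate's threshold, mean inhibition of all tested compounds on the plate plus 3 SD, cut at about 37% in these data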;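 also: 0% = orexin A challenge wells and 100% = SB-334867-A antagonist wells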
TAAR1 antag: human TAAR1 antagonism. hit rate 1.5% among 360,000. AID 624466. inhibition, % at 3 µM. CHO RD-HGA16 TAAR1, Fluo-8 calcium fluorescence, antagonist;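 active = inhibition above a per-plate cutoff, the mean inhibition of test compounds on that plate plus 3 SD, cut at about 49% in these data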;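 also: 0% = DMSO plus EC80 beta-PEA response and 100% = DMSO alone without agonist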
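test system = CHO RD-HGA16 cells bearing hTAAR1 | replication = singlicate | controls = DMSO-only wells and EC80 β-PEA-stimulated wells | reagent = EC80 β-phenethylamine stimulus | read-out basis = percent inhibition of PEA-evoked calcium signal, max/basal emission ratio | schedule = seeding 17-24 h prior, 75-min 37 °C, 30-min RT dye loading | signal = kinetic Fluo-8 calcium fluorescence measurement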
OX1R Ca confirm: OX1R (human) antagonism, confirmed; shares compounds with OX1R antag-2; CHO/OX1R cells, orexin A calcium Fluo-8 fluorescence; inhibition, % at 5 µM; hit rate 38% among 1,100; in the data active = inhibition above about 29%;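 also: 0% = agonist challenge alone and 100% = reference antagonist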
CHO Ca triplic: counter-screen: parental CHO calcium response change, triplicate. shares compounds with OX1R antag-2. parental CHO-K1, ATP-induced calcium, Fluo-8 fluorescence. inhibition, % at 5.6 µM. hit rate 9.3% among 1,100. AID 492965;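 active = inhibition above a per-plate limit, the mean inhibition of that plate's test compounds plus 3 SD, cut at about 25% in these data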;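 also: 0% = ATP challenge with DMSO and 100% = DMSO without ATP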
OX1R HTRF confirm: OX1R (human) antagonism, HTRF confirmed; hit rate 49% among 1,800; AID 492964; shares compounds with OX1R antag-1; OX1R-expressing cells, HTRF antagonist assay; inhibition, % at 6.6 µM; in the data active = inhibition above about 55%;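 also: CHO cells expressing OX1R stimulated with orexin A at about EC80; 0% = agonist challenge alone and 100% = reference antagonist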
CHO-K1 HTRF: counter-screen: parental CHO-K1 HTRF response. inhibition, % at 6.6 µM. shares compounds with OX1R antag-1. parental CHO-K1 cells, HTRF counterscreen. hit rate 48% among 1,800; in the data active = inhibition above about 17%;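 also: 0% = agonist challenge with vehicle and 100% = vehicle alone without agonist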
The depositor's hits bear a star; . = no result given.

SMILES	CHO parental Ca	OX1R antag-1	TAAR1 ag	OX1R antag-2	TAAR1 antag	OX1R Ca confirm	CHO Ca triplic	OX1R HTRF confirm	CHO-K1 HTRF
Cc1ccnc2ccc(-c3nc4ccccc4o3)cc12	-25	92*	12	41*	0	48*	-18	94*	10
Fc1ccc2nc(Nc3nc4c(F)cc(F)cc4s3)sc2c1	11	21	4	-11	-5	.	.	.	.
Cc1nn(C)c(C)c1N=Cc1c(O)ccc2ccccc12	-14	83*	9	43*	-4	1	-3	77*	11
CNC(=O)COC(=O)CNC(=O)c1cc(Cl)cc([N+](=O)[O-])c1	2	89*	12	3	0	.	.	38	49*
CC(C)N(Cc1ccccc1)C(=O)CN1C(=O)NC(Cc2ccccc2)(c2ccccc2)C1=O (stereo not given)	-17	81*	-1	28	-18	42*	-14	87*	-15
O=C1NC[C@H](CCCCN2C[C@H](Cc3ccc(O)cc3)N(CCc3ccccc3)C(=O)C2=O)N(CC2CCCCC2)C1=O	.	.	1	.	-7	.	.	.	.
Cc1ccc2cc(C)c3nnc(SCC(=O)Nc4nc5c(s4)CCCC5)n3c2c1C	-20	84*	6	34	-16	41*	-10	75*	0
CCc1nc(SCC(=O)c2ccccc2)c2ccccc2n1	-47	41	15	-54	19	.	.	.	.
CCN1C(=O)c2cccc3c(NC(=O)C(C)(C)C)ccc1c23	-10	18	17	-18	-3	.	.	.	.
COc1ccccc1C(=O)N1CCN(C(=O)[C@@H](Cc2ccccc2)NC(=O)[C@H]2O[C@@H](n3ccc(=O)[nH]c3=O)[C@H](O)[C@@H]2O)CC1	.	.	3	.	-31	.	.	.	.
COc1ccc(COC(=O)c2cccc(S(=O)(=O)N3CCN(C(C)=O)CC3)c2)cc1	14	28	9	29	11	11	1	.	.
Cc1c(C(=O)OC(C)C(=O)N(C)Cc2ccccc2)oc2ccccc12 (stereo not given)	-19	86*	6	53*	5	53*	-10	88*	4
O=C(Nc1ccc(F)cc1)C1CCCN1S(=O)(=O)c1ccc(Br)cc1 (stereo not given)	-19	81*	-2	32	-7	38*	-10	89*	-4
COc1ccc(S(=O)(=O)N2CCCC2C(=O)Nc2nc3c(s2)CCCC3)cc1 (stereo not given)	-36	95*	1	45*	1	44*	-5	88*	2
CCCc1nc2c3ccccc3ccn2c1Cc1cccc(F)c1	.	.	0	.	-12	.	.	.	.
COc1cccc(C(=O)NC(=S)Nc2ccc3c4c(cccc24)CC3)c1	-14	34	4	-23	-31	.	.	.	.
CC(C)(C)Cc1c(-c2ccccc2)nc2ccc(Cl)cn12	.	.	3	.	13	.	.	.	.
CN(C)C(CNC(=O)CSC(=S)N1CCCC1)c1ccccc1 (stereo not given)	-12	8	1	-29	-3	.	.	.	.
Fc1cccc2sc(Nc3nc4ccccc4s3)nc12	-2	28	0	36*	5	51*	14	.	.
COC(=O)[C@]12C[C@H](CC(=O)NCc3ccccc3)C(=O)N(Cc3ccccc3)C1=C[C@H](C(C)(C)C)O[C@@H]2C	.	.	-1	.	-39	.	.	.	.
C#CCN(Cc1ccco1)C(=O)c1nnc2c3cc(OC)ccc3n(S(=O)(=O)c3ccc(OC)cc3)c2n1	.	.	0	.	-8	.	.	.	.
CN(Cc1c(C(=O)N/N=C/c2ccc(O)cc2)nnn1-c1nonc1N)c1ccccc1	12	95*	11	80*	42	37*	8	79*	5
O=C(CCCN1C(=O)/C(=C/c2cccs2)SC1=S)Nc1cccc(O)c1	2	67*	5	45*	45	33*	7	59*	7
COc1cc(OC)c(NC(=O)c2ccccc2F)cc1Cl	-7	89*	3	30	3	35*	-9	82*	9
O=C(c1ccccc1)c1c2c(cc3sc4ccccc4[n+]13)-c1cccc3cccc-2c13	29	12	8	45	9	36*	37*	.	.
SMILES	CHO parental Ca	OX1R antag-1	TAAR1 ag	OX1R antag-2	TAAR1 antag	OX1R Ca confirm	CHO Ca triplic	OX1R HTRF confirm	CHO-K1 HTRF
O=C(Nc1nccs1)C1CCCN1S(=O)(=O)c1ccc(F)cc1 (stereo not given)	-20	75*	10	44*	4	8	-5	31	-5
CCc1ccc(C(O)c2ncc(-c3ccc(C)cc3)[nH]2)cc1 (stereo not given)	.	.	1	.	-15	.	.	.	.
CCCCCCNC(=O)CC(c1ccccc1)c1cc(Br)ccc1O (stereo not given)	17	53	12	35	35	-13	-15	.	.
Cc1ccc(-c2ccc(/C=N\NC(=O)C3C(=O)NCC3c3ccccc3)o2)cc1Cl (stereo not given)	-5	69*	13	29	5	48*	5	61*	11
COc1ncc(-c2ccc(N3C(c4ccsc4)=Cc4ccc(F)cc4C3CC(C)=O)cc2)cn1 (stereo not given)	.	.	1	.	-1	.	.	.	.
Cc1ccc(CNc2nc(N)c([N+](=O)[O-])c(NCCO)n2)cc1	-25	21	8	-27	-1	.	.	.	.
COC(=O)C1=C(C)NC2=C(C(=O)CCC2)C1c1cn(Cc2ccc(Br)cc2)nc1-c1ccccc1 (stereo not given)	-4	75*	7	35	9	1	-18	52	-17
Cc1ccsc1C(=O)OCC(=O)N(Cc1ccccc1)C(C)C	-27	76*	4	40*	11	25	-7	68*	-2
COc1cc2ccc(C(C)=NNC(N)=S)cc2cc1OC	.	.	2	.	-12	.	.	.	.
CC(C)(C)C(=O)Nc1sc2c(c1-c1nc3ccccc3[nH]1)CCCC2	-29	56*	4	80*	-8	14	-8	56*	1
COc1cc(/C=N/NC(=O)CCn2c3ccccc3c3ccccc32)ccc1O	8	54*	21	75*	39	37*	3	83*	-15
CS(=O)(=O)N(CC(O)Cn1c2ccccc2c2ccccc21)c1ccccc1 (stereo not given)	13	49*	16	27	39	36*	-2	44	3
Cc1ccsc1C(=O)N1CCCC(N(C)Cc2ccccc2)C1 (stereo not given)	-4	4	0	38	-3	-5	-4	.	.

Source: PubChem BioAssay (The Scripps Research Institute Molecular Screening Center)
